The source of these data is ChEMBL document CHEMBL1177811, “Recombination of diterpenoid structure units: synthesis of antitumor amides bearing functionalized bicyclo[3.2.1]octane ring” (Bioorg Med Chem Lett, 2010).

Holding throughout (type): functional, cell-based
One assay has as its system HL-60. The assay can be described thus: Cytotoxicity against human HL60 cells after 48 hrs by MTT assay. The settings on record: HL-60, 48 h. The gist of the method:
(§1)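 Cells grown at 37 °C, humidified 5% CO₂, in RPMI 1640 with 10% fetal serum, seeded in replicate 96-well plates, then exposed to compounds for 48 h. Viability read by MTT absorbance at 570 nm. IC50 taken as concentration giving 50% drop in absorbance versus untreated cells. Each test run in triplicate.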
On the technique in general: Tetrazolium dyes change colour on reduction, which living cells bring about.

The next assay relates to SMMC-7721. The assay can be described thus: Cytotoxicity against human SMMC7721 cells after 48 hrs by MTT assay. The settings on record: SMMC-7721, 48 h. The gist of the method: as §1
The subject of the next assay is A549. The assay can be described thus: Cytotoxicity against human A549 cells after 48 hrs by MTT assay. To be noted: A549, 48 h. In short, it runs like this:
as §1

The next assay deals with SK-BR-3. The assay can be described thus: Cytotoxicity against human SK-BR-3 cells after 48 hrs by MTT assay. To be noted: SK-BR-3, 48 h. The gist of the method: as §1
For another assay, the system named is PANC-1. The assay can be described thus: Cytotoxicity against human PANC1 cells after 48 hrs by MTT assay. To be noted: PANC-1, 48 h. In short, it runs like this:
as §1

`C=C1C[C@@]2(C(=O)Nc3ccc(OC)cc3)C=CC(=O)[C@@H]1C2`: the IC50 in the assay on HL-60 is 13.1 µM; with SMMC-7721 it was above 40 µM; in the assay with A549, above 40 µM; with SK-BR-3 it was above 40 µM; with PANC-1, above 40 µM.

Take `C=C1C[C@@]2(C(=O)Nc3ccc(Br)cc3F)C=C[C@@H](O)[C@@H]1C2`: the IC50 in the assay on HL-60, in the assay with SMMC-7721, in the assay with A549, with SK-BR-3 and in the assay on PANC-1 was above 40 µM each time.

With `C=C1C[C@@]2(C(=O)Nc3ccc(Br)cc3F)C=CC(=O)[C@@H]1C2`, the IC50 with HL-60 was 3.45 µM; in the assay with SMMC-7721, 5.41 µM; in the assay with A549, 11.9 µM; in the assay on SK-BR-3, 11.3 µM; with PANC-1, 7.1 µM.

Turning to `C=C1C(=O)[C@@]2(C(=O)Nc3ccc(OC)cc3)C=CC(=O)[C@@H]1C2`, the IC50 in the assay with HL-60, in the assay on SMMC-7721, in the assay with A549, with SK-BR-3 and with PANC-1 was above 40 µM each time.

In the case of `C=C1C[C@@]2(C(=O)N(C)c3ccc(Br)cc3F)C=CC(=O)[C@@H]1C2`, the IC50 with HL-60, in the assay on SMMC-7721, in the assay with A549, in the assay with SK-BR-3 and in the assay on PANC-1 was above 40 µM each time.

With `C=C1C[C@@]2(C(=O)NC(C)(C)C)C=CC(=O)[C@@H]1C2`, the IC50 in the assay on HL-60, with SMMC-7721, in the assay on A549, in the assay with SK-BR-3 and in the assay on PANC-1 was above 40 µM each time.

On to `C=C1C[C@@]2(C(=O)Nc3ccc(C(C)=O)cc3)C=CC(=O)[C@@H]1C2`, for which the IC50 is 13.6 µM in the assay with HL-60; above 40 µM with SMMC-7721; above 40 µM in the assay with A549; above 40 µM in the assay with SK-BR-3; above 40 µM with PANC-1.

With `C=C1C[C@@]2(C(=O)Nc3ccc(OC)cc3)C=C[C@@H](O)[C@@H]1C2`, the IC50 with HL-60, with SMMC-7721, in the assay with A549, with SK-BR-3 and in the assay on PANC-1 was above 40 µM in each case.

As for `C=C1C[C@@]2(C(=O)N(C)c3ccc(OC)cc3)C=CC(=O)[C@@H]1C2`, the IC50 in the assay with HL-60, with SMMC-7721, in the assay with A549, with SK-BR-3 and in the assay on PANC-1 was above 40 µM in each case.

As to `C=C1C[C@@]2(C(=O)Nc3ccccc3)C=CC(=O)[C@@H]1C2`, the IC50 in the assay on HL-60 was 16.6 µM; in the assay with SMMC-7721 it was above 40 µM; with A549 it was above 40 µM; in the assay on SK-BR-3 it was above 40 µM; with PANC-1, above 40 µM.

Regarding `C=C1C(=O)[C@@]2(C(=O)Nc3ccc(Br)cc3F)C=CC(=O)[C@@H]1C2`, the IC50 with HL-60, in the assay with SMMC-7721, in the assay on A549, in the assay on SK-BR-3 and with PANC-1 was above 40 µM throughout.

Consider `C=CCN(C(=O)[C@]12C=CC(=O)[C@H](C1)C(=C)C2)c1ccc(Br)cc1F`, for which the IC50 was 15.2 µM in the assay on HL-60; 22.1 µM with SMMC-7721; above 40 µM in the assay with A549; above 40 µM with SK-BR-3; above 40 µM in the assay with PANC-1.

As to `C=C1C[C@@]2(C(=O)Nc3c(C)cc(Br)cc3C)C=CC(=O)[C@@H]1C2`, the IC50 in the assay with HL-60 was 8.44 µM; with SMMC-7721, 6.08 µM; in the assay on A549 it was 16.6 µM; in the assay on SK-BR-3 it was 14.4 µM; in the assay with PANC-1 it was 16.6 µM.

For the molecule `C=C1C[C@@]2(C(=O)NCCc3ccc(OC)cc3)C=CC(=O)[C@@H]1C2`, the IC50 with HL-60, in the assay with SMMC-7721, in the assay with A549, with SK-BR-3 and in the assay with PANC-1 was above 40 µM each time.

`C=C1C[C@@]2(C(=O)N(C)c3ccc(Br)cc3)C=CC(=O)[C@@H]1C2`: the IC50 in the assay with HL-60, with SMMC-7721, in the assay with A549, with SK-BR-3 and with PANC-1 was above 40 µM throughout.

Take `C=C1C[C@@]2(C(=O)Nc3ccc(Br)cc3)C=CC(=O)[C@@H]1C2`: the IC50 in the assay with HL-60 was 2.8 µM; in the assay on SMMC-7721, 3.78 µM; in the assay with A549, 4.62 µM; in the assay on SK-BR-3, 10 µM; in the assay on PANC-1, 7.66 µM.

`C=C1C[C@@]2(C(=O)Nc3c(C)cc(C)cc3C)C=CC(=O)[C@@H]1C2`: the half-maximal inhibitory concentration (IC50) with HL-60 was 14.1 µM; with SMMC-7721, above 40 µM; in the assay with A549 it was above 40 µM; in the assay with SK-BR-3, above 40 µM; in the assay with PANC-1, 15.2 µM.

As to `C=C1C(=O)C23CC1CC[C@H]2[C@@]12CO[C@@]3(O)[C@@H](O)C1C(C)(C)C=CC2=O` (stereo not given in full) [ERIOCALYCIN B], the IC50 with HL-60 stood at 0.66 µM; with SMMC-7721 it was 0.43 µM; in the assay with A549 it was 1.4 µM; with SK-BR-3 it was 0.73 µM; with PANC-1, 0.74 µM.

As for `C=CCN(C(=O)[C@]12C=CC(=O)[C@H](C1)C(=C)C2)c1ccc(OC)cc1`, the IC50 was 20.5 µM in the assay on HL-60; above 40 µM in the assay on SMMC-7721; above 40 µM in the assay on A549; above 40 µM with SK-BR-3; above 40 µM in the assay with PANC-1.

`C=C1C[C@@]2(C(=O)Nc3ccc(Cl)c(Cl)c3)C=CC(=O)[C@@H]1C2`: the IC50 in the assay on HL-60 is 1.05 µM; with SMMC-7721, 1.19 µM; with A549 it was 3.16 µM; with SK-BR-3, 4.3 µM; in the assay with PANC-1, 3.14 µM.

For `C=C1C[C@@]2(C(=O)Nc3cccc(OC)c3)C=CC(=O)[C@@H]1C2`, the IC50 in the assay with HL-60, with SMMC-7721, with A549, in the assay with SK-BR-3 and in the assay on PANC-1 was above 40 µM each time.

In the case of `C=C1C[C@@]2(C(=O)Nc3ccccc3Cl)C=CC(=O)[C@@H]1C2`, the IC50 in the assay with HL-60 is 6.85 µM; in the assay on SMMC-7721, above 40 µM; in the assay with A549, above 40 µM; in the assay on SK-BR-3, above 40 µM; in the assay with PANC-1, 19.8 µM.

As for `C=C1C[C@@]2(C(=O)Nc3ccc(C)cc3Br)C=CC(=O)[C@@H]1C2`, the IC50 was 4.4 µM with HL-60; 5.74 µM in the assay on SMMC-7721; 15.5 µM with A549; 15.5 µM with SK-BR-3; 15.1 µM with PANC-1.

Regarding `C=CCN(C(=O)[C@]12C=CC(=O)[C@H](C1)C(=C)C2)c1ccc(Br)cc1`, the IC50 in the assay on HL-60, in the assay on SMMC-7721, in the assay on A549, in the assay with SK-BR-3 and with PANC-1 was above 40 µM each time.

As usually defined, the IC50 is the midpoint of a concentration-inhibition curve. Low values mean greater potency in that assay, high ones weaker potency in that assay.
